# An excerpt weighted towards active compounds, which were near 2.9% of everything screened.
# SIRT5 inh: blocks human SIRT5 desuccinylation of peptide. Purified SirT5, succinyl-peptide AMC, trypsin-coupled fluorescence. inhibition, % at 15 µM. hit rate 1.1% among 330,000. AID 652115; in the data active = inhibition above about 15%; inconclusive = no clear call, values can overlap the other calls
# Target sequence (Q9NXA8 whole entry, looked up): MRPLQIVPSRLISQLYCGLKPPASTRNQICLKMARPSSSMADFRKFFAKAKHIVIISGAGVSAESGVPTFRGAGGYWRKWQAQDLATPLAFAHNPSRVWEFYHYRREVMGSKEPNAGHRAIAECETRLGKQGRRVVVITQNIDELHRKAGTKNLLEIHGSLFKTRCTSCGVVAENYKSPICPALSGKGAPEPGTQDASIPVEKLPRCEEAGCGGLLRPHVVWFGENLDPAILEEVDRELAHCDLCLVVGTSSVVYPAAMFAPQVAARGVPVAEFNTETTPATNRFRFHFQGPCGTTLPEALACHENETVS
# S100A4 MyoIIA: inhibitors of human S100A4 binding to myosin IIA peptide. P26447. S100A4/TAMRA-MyoIIA peptide fluorescence polarization. inhibition, % at 10.7 µM. hit rate 0.14% among 360,000;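 active = mean inhibition of at least 70% across replicates, with every replicate also reaching that level; inconclusive = mean inhibition reaches 70% but some replicates fall short; inactive = mean inhibition below 70%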
# Target sequence (P26447 whole entry, looked up): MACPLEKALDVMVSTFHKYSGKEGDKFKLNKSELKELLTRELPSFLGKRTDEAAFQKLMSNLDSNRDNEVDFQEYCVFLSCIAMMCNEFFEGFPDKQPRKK
#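 Material: S100A4 monomer (human). Medium: Calcium-containing HEPES buffer, pH 7.2. Probe or stimulus: labelled myosin peptide probe, 5 nM. Compound dosing: one concentration per compound. Timing: polarization read 5 min after assay mix addition, stable 5–60 min. Benchmarks: DMSO as neutral control, TFP as positive control.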
# DENV2 CPE rescue: protects cells from dengue virus 2 cytopathic effect | AID 651640 | hit rate 1.7% among 350,000 | DENV2-infected cells, cytopathic effect rescue, plate reader | CPE inhibition, % at 9.99 µM; in the data active = CPE inhibition above about 20%, passing the limit was not always enough; inconclusive = no clear call, values can overlap the other calls; tested in BHK-21 cells;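 also: 0% = median of neutral control wells and 100% = median of positive control wells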
# ERAP1 HTS inh: blocks human ERAP1 aminopeptidase activity; recombinant ERAP1, Leu-AMC fluorescence, 60 min; inhibition, % at 10.7 µM; hit rate 0.15% among 340,000;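 active = mean replicate inhibition of at least 30%, or all replicates individually reaching that 30% level; inactive = mean below 30% and not every replicate reaching it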;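 also: 0% = neutral control wells and 100% = L-leucinethiol positive control wells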
# CAL PDZ FP-1: blocks peptide binding to the human CAL PDZ domain; inhibition, % at 24.9 µM; purified CAL PDZ, TMR-peptide fluorescence polarization, 1 h; Q9HD26; AID 602252; hit rate 0.92% among 300,000;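 active = mean inhibition of at least 30% with at least half of replicates also reaching 30%; inconclusive = no clear call, values can overlap the other calls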;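 also: 0% = DMSO neutral control and 100% = excess unlabeled competitor peptide PRC23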
# CAL PDZ FP-2: inhibitors of human CAL PDZ peptide binding; Q9HD26; purified CAL PDZ, TMR-peptide fluorescence polarization, 1 h; inhibition, % at 20 µM; hit rate 0.02% among 330,000; AID 504414;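 active = highest replicate inhibition of at least 40%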;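 also: plate controls were DMSO neutral control wells for no effect and unlabeled competitor peptide control wells for full effect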
#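 material = purified tagged CAL PDZ domain construct (CerCALP) | buffer or medium = sodium phosphate/NaCl buffer pH 7.4 with TCEP, IgG, Thesit | reagent = TMR-labelled reporter peptide T*-PRC34 bound in PDZ groove | incubation = 1 h room-temperature incubation prior to read | measured by = fluorescence polarization (mP) | evaluation = percent inhibition from loss of millipolarization | control set = unlabelled peptide and DMSO controls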
# * marks the source's active call; other numbers are inactive results; ? = inconclusive; · = no result given.
SMILES,SIRT5 inh,S100A4 MyoIIA,DENV2 CPE rescue,ERAP1 HTS inh,CAL PDZ FP-1,CAL PDZ FP-2
COc1ccc(CCNC(=O)COC(=O)CCC(=O)c2ccc(F)cc2)cc1OC,20*,3,6,·,3,-1
O=C(Nc1c[nH]c(=O)[nH]c1=O)c1ccc2c(c1)C(=O)N(c1cccc([N+](=O)[O-])c1)C2=O,2,5,-6,-3,-3,-3
CCCC#Cc1ccc([C@@H]2[C@@H](CO)N3CCCCN(Cc4cncnc4)C[C@@H]23)cc1,-8,10,26*,-1,·,·
COc1cccc(NC(=O)N[C@@H]2C=C[C@@H](CC(=O)Nc3ccc(-c4ccccc4)cc3)O[C@H]2CO)c1,0,-25,9,0,·,·
Cc1ccc(C)c(NC(=O)CSc2c(C)n[nH]c2C)c1,1,-2,-2,-1,61*,16
C[C@H]1CN([C@@H](C)CO)C(=O)c2cc(NS(=O)(=O)c3ccc(F)cc3)ccc2O[C@H]1CN(C)C(=O)Nc1ccc(C(F)(F)F)cc1,2,8,11,2,·,·
Cc1ccc(S(=O)(=O)N[C@H]2CC[C@H](CC(=O)N3CCc4ccccc4C3)O[C@@H]2CO)cc1,-2,1,3,-2,·,·
COCC#Cc1ccc2c(c1)O[C@@H](CN(C)S(=O)(=O)c1ccc(F)cc1)[C@H](C)CN([C@@H](C)CO)S2(=O)=O,4,0,-2,0,·,·
c1ccc(CNc2ncnc3nc[nH]c23)cc1,3,-5,-2,-1,-2,-1
CCOc1ccccc1C(=O)NC(C(=O)N(C)c1c(N)n(Cc2ccccc2)c(=O)[nH]c1=O)C(C)C (stereo unspecified),17*,13,0,-3,-1,1
CN(C(=O)Nc1ccc(F)cc1)[C@H]1C[C@H]2c3[nH]c4ccccc4c3CCN2C(=O)[C@H]1CO,1,-5,44*,-3,·,·
CCNC(=O)C(=O)c1c(-c2ccccc2)[nH]c2ccccc12,1,1,3,-1,·,0
Cc1ccc(S(=O)(=O)Nc2cccc3c2O[C@H](CN(C)Cc2ccc4c(c2)OCO4)[C@@H](C)CN([C@H](C)CO)C3=O)cc1,-1,23,5,0,·,·
CCCNC(=O)N1C[C@@H](O)COC[C@@H]2O[C@H](CC(=O)N3CCOCC3)CC[C@H]21,5,-2,-10,0,·,·
O=C(NCC[C@H]1CC[C@@H](NS(=O)(=O)c2ccccc2)[C@@H](CO)O1)c1ccccc1F,-2,8,13,2,·,·
CCCC[C@@H]1CCCO[C@@](C(=O)NCc2ccccn2)(C(F)(F)F)C1,3,-2,?,-2,-6,-1
CN(C)C(=O)c1cccc(-c2ccc3c(c2)[C@H]2[C@H](CCN2C(=O)C2CC2)[C@@H](CO)N3)c1,6,78*,10,2,·,·
COCCNC(=O)COc1coc(CN2CCN(Cc3ccccc3)CC2)cc1=O,-2,1,-2,-2,0,-2
O=S1(=O)CC(N2CCN(CCO)CC2)CN1Cc1cn(Cc2ccc(F)cc2)nn1 (stereo unspecified),11,-2,-1,·,·,·
CN(C)C(=O)c1cccc(-c2ccc([C@@H]3[C@@H](CO)N4CCCCN(C(=O)C5CCCC5)C[C@@H]34)cc2)c1,3,8,8,1,·,·
C[C@@H]1CN([C@H](C)CO)C(=O)c2cccc(NC(=O)c3ccc(-c4nccs4)cc3)c2O[C@@H]1CN(C)Cc1ccc(C(F)(F)F)cc1,17*,-1,0,-1,·,·
COCCNC(=O)C1CC2Cn3c(nc4cc5ccccc5cc43)C2N1C (stereo unspecified),·,-2,12,0,0,-1
CC(=O)Nc1cnc(-c2ccccc2C(C)=O)cn1,-4,-4,-8,2,·,·
COc1ccc2c3c(n(C)c2c1)[C@@H](CO)N(Cc1cccc(F)c1)CC31CCN(C)CC1,·,·,-13,·,·,·
CCOC(=O)Cc1csc(N/N=C/c2cccc([N+](=O)[O-])c2)n1,-2,-2,29*,0,-2,-2
SMILES,SIRT5 inh,S100A4 MyoIIA,DENV2 CPE rescue,ERAP1 HTS inh,CAL PDZ FP-1,CAL PDZ FP-2
CC(C)NC(=O)N[C@H]1C[C@@H]2O[C@@H](CO)CC[C@@H]2O[C@@H]1CCc1ccc(-c2ccccc2F)cc1,-2,-9,1,4,·,·
CN(C)CC#Cc1ccc([C@H]2[C@@H](CO)N3CCCCN(S(=O)(=O)c4ccccc4)C[C@@H]23)cc1,6,-3,44*,-1,·,·
CCCC(C(=O)O)N1C(=O)/C(=C2\C(=O)N(C)c3ccccc32)SC1=S (stereo unspecified),·,·,·,·,6,1
COc1ccc(OC)c(/C=C/C(=O)Nc2ccc3c(c2)CCC3)c1,3,1,23*,-3,-1,-3
CO[C@H]1CN(C)C(=O)c2ccc(NC(=O)Nc3ccccc3F)cc2OC[C@H](C)N(C)C[C@H]1C,4,8,33*,-2,·,·
CC(C)(C)[C@@H]1C=C(C(=O)N2CCOCC2)O[C@H](OCc2ccc(CO)cc2)C1,0,-39,-1,1,1,0
O=C(NCCN1CCOCC1)C1CCC(CNS(=O)(=O)c2ccc(Cl)cc2)CC1 (stereo unspecified),24*,-20,·,-5,-1,1
CO[C@H]1CN(C)C(=O)c2cc(NC(=O)c3ccccc3)ccc2OC[C@H](C)N(C(C)=O)C[C@H]1C,3,14,6,-2,·,·
COc1ccc(CNC(=O)C[C@H]2CC[C@@H]3[C@@H](COc4ccc(NC(=O)C(C)C)cc4C(=O)N3C)O2)cc1,-8,-15,0,-2,·,·
COC(=O)[C@]1(C)N[C@H](CN(C)C(=O)c2ccccc2)[C@@H]2C(=O)N(C)C(=O)[C@@H]21,34*,1,1,-4,3,-2
Cc1ccc(S(=O)(=O)N2CCC(C(=O)OCC(=O)NCc3cccc(Cl)c3)CC2)cc1C,-4,-1,-10,0,-1,-2
C[C@@H]1CCCCO[C@@H](CN(C)C(=O)Nc2ccc(C(F)(F)F)cc2)[C@H](C)CN([C@H](C)CO)C(=O)c2cc(NS(=O)(=O)c3ccccc3)ccc2O1,3,-55,38*,-5,·,·
CN(C)C(=O)c1cccc(-c2ccc([C@@H]3[C@@H](CO)N(C(=O)C4CCC4)[C@H]3C#N)cc2)c1,-6,-1,-12,1,·,·
C[C@@H]1CN([C@@H](C)CO)C(=O)Cc2cc(NC(=O)C3CC3)ccc2O[C@H]1CN(C)S(=O)(=O)c1ccc(Cl)cc1,-5,-5,70*,-4,·,·
COc1ccccc1Oc1nc2c(c(=O)n(Cc3ccccc3F)c(=O)n2C)n1C,·,·,·,·,75*,-2
